In ChEMBL document CHEMBL1128453, “Peptidyl alpha-ketoheterocyclic inhibitors of human neutrophil elastase. 3. In vitro and in vivo potency of a series of peptidyl alpha-ketobenzoxazoles” (J Med Chem, 1995):

Assays:
[1] = Percentage reduction in erythrocytes following elastase challenge/treatment.; assay type: functional; design: concentration or dose not given beside the values
How it was run: (§1)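 Male Syrian hamsters (90–110 g), anaesthetised with brevital sodium (30 mg/kg ip), received intratracheal HNE (400 μg in 0.01 M PBS). Test agent was given intratracheally, either admixed with the enzyme or predosed (shortest interval 6 h). Dose interval is the longest with significant lesion inhibition. At 24 h, wet lung weight/body weight and lavage red/white cells (Coulter) were measured. Results are % reduction scaled between the HNE and saline controls (p = 0.05).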

[2] = Percent reduction in leukocytes following elastase challenge/treatment.; assay type: functional; design: concentration or dose not given beside the values; how it was run: as §1
[3] = biological target: T1, Neutrophil elastase (Homo sapiens) (UniProt P08246); conditions: Lung
T1 sequence (whole entry): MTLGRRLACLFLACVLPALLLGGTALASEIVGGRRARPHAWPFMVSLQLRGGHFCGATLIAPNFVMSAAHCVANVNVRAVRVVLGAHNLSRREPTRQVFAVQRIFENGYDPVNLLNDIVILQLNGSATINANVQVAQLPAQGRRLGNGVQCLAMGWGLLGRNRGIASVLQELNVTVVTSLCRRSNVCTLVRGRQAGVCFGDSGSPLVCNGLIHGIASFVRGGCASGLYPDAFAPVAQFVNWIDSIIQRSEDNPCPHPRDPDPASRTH

Neutrophil elastase = biological target: T2, Neutrophil elastase (Homo sapiens, UniProt P08246); assay: Inhibition of human neutrophil elastase-catalyzed hydrolysis of the synthetic substrate MeO-Suc-Ala-Ala-Pro-Val-pNa
T2 sequence (P08246 whole entry): T1 sequence (whole entry)

[4] = Evaluated for the percent reduction relative to HNE and saline controls of red blood cells; assay type: functional; how it was run: as §1
Cricetinae gen. sp. [5] = assay: Compound is evaluated for wet lung weight (LW) relative to body weight (Bw).Value is statistically significant relative to control (p = 0.05).; assay type: functional; how it was run: as §1
[6] = Evaluated for the percent reduction relative to HNE and saline controls of white blood cells; assay type: functional; how it was run: as §1
Cricetinae gen. sp. [7] = assay: Dose interval reported as the longest interval at which significant inhibition of HNE induced uM Dose of HNE used was 400 ug/hamster; assay type: functional; how it was run: as §1
[8] = Evaluated for the percent reduction relative to HNE and saline controls of red blood cells. An asterisk (*) indicates (p = 0.05).; assay type: functional; how it was run: as §1

| Structure (SMILES) | Lw/Bw [3] | Ki (Neutrophil elastase) | Reduction [1] | Reduction [2] | also measured |
| --- | --- | --- | --- | --- | --- |
| CC(C)[C@H](NC(=O)[C@@H]1CCCN1C(=O)[C@@H](NC(=O)OCc1ccccc1)C(C)C)C(=O)c1nc2cc(C(=O)ON)ccc2o1 | – | 1 nM | – | – | – |
| CC(C)[C@H](NC(=O)[C@@H]1CCCN1C(=O)[C@@H](NC(=O)OCc1ccccc1)C(C)C)C(=O)c1nc2cc(C(=O)O)ccc2o1 | – | 4.2 nM | – | – | – |
| CC(C)[C@H](NC(=O)[C@@H]1CCCN1C(=O)[C@@H](NC(=O)c1ccc(S(N)(=O)=O)cc1)C(C)C)C(=O)c1nc2ccccc2o1 | – | – | -44% | -42% | – |
| CC(C)[C@H](NC(=O)[C@@H]1CCCN1C(=O)[C@@H](NC(=O)OCc1ccccc1)C(C)C)C(=O)c1nc2cc(CO[Si](C)(C)C(C)(C)C)ccc2o1 | – | 0.43 nM | – | – | – |
| COC(=O)c1ccc2nc(C(=O)[C@@H](NC(=O)[C@@H]3CCCN3C(=O)[C@@H](NC(=O)c3ccc(C(=O)NS(=O)(=O)c4ccc(Cl)cc4)cc3)C(C)C)C(C)C)oc2c1 | – | – | 76% | 72% | – |
| CC(C)[C@H](NC(=O)[C@@H]1CCCN1C(=O)[C@@H](NC(=O)c1ccc(C(=O)OC(C)(C)C)cc1)C(C)C)C(=O)c1nc2ccccc2o1 | – | – | – | – | Reduction [4]: 29%; Lw/Bw (Cricetinae gen. sp. [5]): 41; Reduction [6]: -14% |
| CC(C)[C@H](NC(=O)[C@@H]1CCCN1C(=O)[C@@H](NC(=O)c1ccc(C(=O)O)cc1)C(C)C)C(=O)c1nc2ccccc2o1 | – | – | – | -1% | Reduction [8]: 49% |
| CC(C)[C@H](NC(=O)[C@@H]1CCCN1C(=O)[C@@H](NC(=O)OCc1ccccc1)C(C)C)C(=O)c1nc2cc(C#N)ccc2o1 | – | 1.8 nM | – | – | – |
| CC(C)[C@H](NC(=O)[C@@H]1CCCN1C(=O)[C@@H](NC(=O)c1ccc(C(=O)NS(=O)(=O)c2ccc(Cl)cc2)cc1)C(C)C)C(=O)c1nc2ccccc2o1 | – | – | 80% | 84% | Dose interval (Cricetinae gen. sp. [7]): 6 h |
| CC(C)[C@H](NC(=O)[C@@H]1CCCN1C(=O)[C@@H](NC(=O)OCc1ccccc1)C(C)C)C(=O)c1nc2cc(Cl)ccc2o1 | – | 1.1 nM | – | – | – |
| COC(=O)c1ccc(C(=O)N[C@H](C(=O)N2CCC[C@H]2C(=O)N[C@H](C(=O)c2nc3ccccc3o2)C(C)C)C(C)C)cc1 | – | – | – | -5% | Reduction [4]: 17% |
| CC(C)[C@H](NC(=O)[C@@H]1CCCN1C(=O)[C@@H](NC(=O)c1ccc(NC(=O)NS(=O)(=O)c2ccc(Cl)cc2)cc1)C(C)C)C(=O)c1nc2ccccc2o1 | – | – | 68% | 82% | Dose interval (Cricetinae gen. sp. [7]): 6 h |
| CC(C)[C@H](NC(=O)[C@@H]1CCCN1C(=O)[C@@H](NC(=O)OCc1ccccc1)C(C)C)C(=O)c1nc2cc(CC(=O)O)ccc2o1 | – | 4.4 nM | – | – | – |
| COC(=O)Cc1ccc2oc(C(=O)[C@@H](NC(=O)[C@@H]3CCCN3C(=O)[C@@H](NC(=O)OCc3ccccc3)C(C)C)C(C)C)nc2c1 | – | 1.1 nM | – | – | – |
| CC(C)[C@H](NC(=O)[C@@H]1CCCN1C(=O)[C@@H](NC(=O)c1ccc(NC(=O)NS(=O)(=O)c2ccccc2)cc1)C(C)C)C(=O)c1nc2ccccc2o1 | 63 | 0.6 nM | 62% | 31% | – |
| CC(C)[C@H](NC(=O)[C@@H]1CCCN1C(=O)[C@@H](NC(=O)OCc1ccccc1)C(C)C)C(=O)c1nc2cc(CO)ccc2o1 | – | 2.4 nM | – | – | – |
| COc1ccc2oc(C(=O)[C@@H](NC(=O)[C@@H]3CCCN3C(=O)[C@@H](NC(=O)OCc3ccccc3)C(C)C)C(C)C)nc2c1 | – | 1.9 nM | – | – | – |

More lines, main results first:

| Lw/Bw [3] | Ki (Neutrophil elastase) | Structure (SMILES) | Reduction [1] | Reduction [2] | also measured |
| --- | --- | --- | --- | --- | --- |
| 63 | 0.65 nM | CC(C)[C@H](NC(=O)[C@@H]1CCCN1C(=O)[C@@H](NC(=O)c1ccc(C(=O)NS(=O)(=O)c2ccc(Cl)cc2)cc1)C(C)C)C(=O)c1nc2cc(C(=O)O)ccc2o1 | 94% | 66% | – |
| 48 | 0.06 nM | COC(=O)c1ccc2oc(C(=O)[C@@H](NC(=O)[C@@H]3CCCN3C(=O)[C@@H](NC(=O)c3ccc(NC(=O)NS(=O)(=O)c4ccc(Cl)cc4)cc3)C(C)C)C(C)C)nc2c1 | 13% | -31% | – |
| 30 | 0.66 nM | CC(C)[C@H](NC(=O)[C@@H]1CCCN1C(=O)[C@@H](NC(=O)c1ccc(C(=O)NS(=O)(=O)c2ccc(Cl)cc2)cc1)C(C)C)C(=O)c1nc2cc(CO)ccc2o1 | 46% | 39% | – |
| 71 | 0.3 nM | COC(=O)c1ccc2oc(C(=O)[C@@H](NC(=O)[C@@H]3CCCN3C(=O)[C@@H](NC(=O)c3ccc(NS(=O)(=O)C(F)(F)F)cc3)C(C)C)C(C)C)nc2c1 | 82% | 77% | – |
| 15 | – | COC(=O)c1ccc2oc(C(=O)[C@@H](NC(=O)[C@@H]3CCCN3C(=O)[C@@H](NC(=O)c3ccc(S(N)(=O)=O)cc3)C(C)C)C(C)C)nc2c1 | -32% | 30% | – |
| 29 | 0.5 nM | CC(C)[C@H](NC(=O)[C@@H]1CCCN1C(=O)[C@@H](NC(=O)c1ccc(C(=O)NS(=O)(=O)c2ccccc2)cc1)C(C)C)C(=O)c1nc2ccccc2o1 | 58% | 64% | Dose interval (Cricetinae gen. sp. [7]): 6 h |
| 68 | 1.5 nM | CC(C)[C@H](NC(=O)[C@@H]1CCCN1C(=O)[C@@H](NC(=O)c1ccc(C(=O)NS(=O)(=O)C(C)C)cc1)C(C)C)C(=O)c1nc2ccccc2o1 | 60% | 70% | – |
| 38 | – | CC(C)[C@H](NC(=O)[C@@H]1CCCN1C(=O)[C@@H](NC(=O)c1ccc(C(=O)NS(=O)(=O)c2ccc(Cl)cc2)cc1)C(C)C)C(=O)c1nc2cc(O)ccc2o1 | 57% | 40% | – |
| 87 | 4.6 nM | CC(C)[C@H](NC(=O)[C@@H]1CCCN1C(=O)[C@@H](NC(=O)c1ccc(C(=O)NS(C)(=O)=O)cc1)C(C)C)C(=O)c1nc2ccccc2o1 | 84% | 78% | – |
| – | 0.55 nM | COC(=O)c1ccc2nc(C(=O)[C@@H](NC(=O)[C@@H]3CCCN3C(=O)[C@@H](NC(=O)OCc3ccccc3)C(C)C)C(C)C)oc2c1 | – | – | – |
| 48 | 0.66 nM | COc1ccc2oc(C(=O)[C@@H](NC(=O)[C@@H]3CCCN3C(=O)[C@@H](NC(=O)c3ccc(C(=O)NS(=O)(=O)c4ccc(Cl)cc4)cc3)C(C)C)C(C)C)nc2c1 | 21% | 24% | – |
| – | 0.37 nM | COC(=O)c1ccc2oc(C(=O)[C@@H](NC(=O)[C@@H]3CCCN3C(=O)[C@@H](NC(=O)OCc3ccccc3)C(C)C)C(C)C)nc2c1 | – | – | – |
| 67 | 0.1 nM | COC(=O)c1ccc2oc(C(=O)[C@@H](NC(=O)[C@@H]3CCCN3C(=O)[C@@H](NC(=O)c3ccc(C(=O)NS(=O)(=O)c4ccc(Cl)cc4)cc3)C(C)C)C(C)C)nc2c1 | 71% | -32% | – |
